Activity calls are given as the source filed them. The rule behind the calls is not given here.
Tests used:
[1] = tested on: Nucleophosmin (Homo sapiens), P06748 [T199N]; assay: (§1) Inhibition of phosphorylated NPM1 recruitment to chromatic in 6 Gy irradiated human A549 cells assessed as band intensity ratio of protein solubility measured as extraction of pT199NPM1 pretreated 30 mins and measured after 90 mins of irradiation at 25 uM by Western blot analysis in presence of high NP-40 lysis buffer relative to DMSO control; assay type: cell-based
Nucleophosmin (Homo sapiens), P06748 [T199N], sequence (P06748 whole entry T199N): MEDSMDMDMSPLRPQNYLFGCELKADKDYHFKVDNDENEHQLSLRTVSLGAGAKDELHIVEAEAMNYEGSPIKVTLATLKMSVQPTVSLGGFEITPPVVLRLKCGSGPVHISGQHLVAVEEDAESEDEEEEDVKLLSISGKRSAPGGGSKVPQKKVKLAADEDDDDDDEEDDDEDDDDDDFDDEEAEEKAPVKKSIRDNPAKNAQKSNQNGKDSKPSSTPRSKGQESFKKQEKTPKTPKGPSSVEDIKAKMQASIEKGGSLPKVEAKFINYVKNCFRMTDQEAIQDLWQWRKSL
Summary of the method: (§2)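 A549 cells at 70–80% confluency were exposed to compound for 30 min, given 6 Gy from a Cs137 source at 2 Gy/min, and held 90 min at 37°C. Equal protein was run on 10% SDS-PAGE and immunoblotted for pT199 NPM1 and total NPM1. Band intensity ratio = (compound+6 Gy)/(DMSO+6 Gy).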

[2] = tested on: Nucleophosmin (Homo sapiens), P06748 [T199N]; assay: Inhibition of phosphorylated NPM1 recruitment to chromatic in 6 Gy irradiated human A549 cells assessed as extraction of pT199NPM1 pretreated 30 mins and measured after 90 mins of irradiation at 2.5 uM by Western blot analysis relative to DMSO control in presence of high NP-40 lysis buffer; assay type: cell-based; summary of the method: as §2
[3] = biological target: Nucleophosmin (Homo sapiens) (UniProt P06748); assay: (§3) Inhibition of phosphorylated NPM1 recruitment to chromatic in 6 Gy irradiated human A549 cells assessed as increase in solubility of protein pretreated 30 mins and measured after 90 mins of irradiation at 5 uM by Western blot analysis relative to DMSO control in presence of high NP-40 lysis buffer; assay type: cell-based
Nucleophosmin (Homo sapiens), sequence (P06748 whole entry): as the sequence (P06748 whole entry T199N) above, with N199T counted along it

[4] = tested on: Nucleophosmin (Homo sapiens), P06748 [T199N]; assay: Inhibition of phosphorylated NPM1 recruitment to chromatic in 6 Gy irradiated human A549 cells assessed as increase in protein solubility as extraction of pT199NPM1 pretreated 30 mins and measured after 90 mins of irradiation at 10 uM by Western blot analysis; assay type: cell-based
Summary of the method: (§4)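 Drug or DMSO at various concentrations was present on A549 cells for 30 min before, during, and 90 min after 0 or 6 Gy. Nuclear proteins were extracted in 420 mM NaCl high salt buffer and blotted for pT199 NPM1. Buffer-soluble pNPM1 in irradiated cells was quantified relative to non-irradiated cells (±SD, N=3). EC50 was taken from the band intensity plot.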

Nucleophosmin [5] = biological target: T1, Nucleophosmin (Homo sapiens, UniProt P06748, T199N); assay: Inhibition of phosphorylated NPM1 recruitment to chromatic in 6 Gy irradiated human A549 cells assessed as increase in protein solubility as extraction of pT199NPM1 pretreated 30 mins and measured after 90 mins of irradiation by Western blot analysis; assay type: cell-based; summary of the method: as §4
T1 sequence (P06748 whole entry T199N): as the sequence (P06748 whole entry T199N) above

[6] = tested on: Nucleophosmin (Homo sapiens), P06748 [T199N]; assay: Inhibition of phosphorylated NPM1 recruitment to chromatic in 6 Gy irradiated human A549 cells assessed as extraction of pT199NPM1 pretreated 30 mins and measured after 90 mins of irradiation at 25 uM by Western blot analysis in presence of high salt lysis buffer; assay type: cell-based
Summary of the method: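 A549 cells were dosed with 25 μM drug for 30 min, irradiated, and incubated 90 min. Nuclei were isolated on ice, then extracted in high salt buffer (10 mM HEPES pH 7.2, 420 mM NaCl, 1.5 mM MgCl2, 0.5 mM DTT, 25% glycerol). Extracts were immunoblotted for pT199 NPM1 and total NPM1.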

[7] = tested on: Nucleophosmin (Homo sapiens), P06748 [T199N]; assay: Inhibition of phosphorylated NPM1 recruitment to chromatic in 6 Gy irradiated human A549 cells assessed as extraction of pT199NPM1 pretreated 30 mins and measured after 90 mins of irradiation at 25 uM by Western blot analysis in presence of high NP-40 lysis buffer; assay type: cell-based
[8] = tested on: Nucleophosmin (Homo sapiens), P06748 [T199N]; assay: Inhibition of phosphorylated NPM1 recruitment to chromatic in 6 Gy irradiated human A549 cells assessed as extraction of pT199NPM1 pretreated 30 mins and measured after 90 mins of irradiation at 25 uM by Western blot analysis in presence of high RIPA lysis buffer; assay type: cell-based
[9] = tested on: Nucleophosmin (Homo sapiens), P06748 [T199N]; assay: Inhibition of phosphorylated NPM1 recruitment to chromatic in 6 Gy irradiated human IMR90 cells assessed as extraction of pT199NPM1 pretreated 30 mins and measured after 90 mins of irradiation at 25 uM by Western blot analysis relative to DMSO control in presence of high NP-40 lysis buffer; assay type: cell-based; details: IMR-90
Summary of the method: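 IMR-90 normal lung fibroblasts, grown in DMEM, received 25 μM drug for 30 min, were irradiated, and were incubated 90 min. Total lysate was prepared with NP-40 lysis buffer and analysed by Western blot for pT199 NPM1.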

[10] = tested on: Nucleophosmin (Homo sapiens), P06748 [T199N]; assay: as §1, with “2.5” for “25”; assay type: cell-based
Nucleophosmin [11] = biological target: T1, Nucleophosmin; assay: (§5) Inhibition of phosphorylated NPM1 recruitment to chromatic in 6 Gy irradiated human A549 cells assessed as extraction of pT199NPM1 pretreated 30 mins and measured after 90 mins of irradiation by Western blot analysis in presence of high NP-40 lysis buffer; assay type: cell-based
[12] = tested on: Nucleophosmin (Homo sapiens), P06748 [T199N]; assay: as §5, with “assessed as increase in protein solubility” for “assessed”, “analysis relative to YTR107” for “analysis”; assay type: cell-based
NCI-H460 = assay: Radiodensitization of 6 Gy irradiated human H460 cells assessed as colony formation pretreated 30 mins followed by irradiated for 90 mins and washed off measured after 10 to 14 days incubation at 5 uM by trypan blue assay; assay type: functional, cell-based
Summary of the method: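 H460 cells, grown in RPMI-1640, were plated in T25 flasks and exposed to 5 μM drug at 37°C for 30 min. They were then irradiated at various radiation doses and incubated 90 min. Drug was washed off with PBS and fresh medium added. Flasks were kept 10–14 days, and colonies were stained with trypan blue and counted.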

[13] = biological target: Nucleophosmin (Homo sapiens) (UniProt P06748); assay: as §3, with “irradiation at 2.5 to 5 uM” for “irradiation at 5 uM”; assay type: cell-based

Cc1c(C=C2C(=O)NC(=O)NC2=O)c2ccccc2n1Cc1ccc(C#N)cc1
Ratio [1]: 1.58 | Activity [2]: inactive | Activity [3]: Active

N#Cc1ccc(Cn2cc(C=C3C(=O)NC(=O)NC3=O)c3ccccc32)cc1
Activity [4]: Active | EC50 (Nucleophosmin [5]): 9.7 µM | Activity [6]: Active | Activity [7]: Active | Activity [8]: Active | Ratio [1]: 1.51 | Activity [9]: inactive

COc1cc(Cn2c(C)c(C=C3C(=O)NC(=S)NC3=O)c3ccccc32)cc(OC)c1OC
Ratio [1]: 1.97

COc1cc(Cn2c(C)c(C=C3C(=O)NC(=S)NC3=O)c3ccccc32)cc(OC)c1
Ratio [1]: 1.97

Cc1c(C=C2C(=O)NC(=S)NC2=O)c2ccccc2n1Cc1ccccc1Br
Ratio [1]: 1.68

COC(=O)c1ccc(Cn2c(C)c(C=C3C(=O)NC(=O)NC3=O)c3ccccc32)cc1
Ratio [1]: 1.48

COc1ccc(Cn2c(C)c(C=C3C(=O)NC(=S)NC3=O)c3ccccc32)c(OC)c1
Ratio [1]: 1.22

Cc1c(C=C2C(=O)NC(=O)NC2=O)c2ccccc2n1Cc1ccccc1C(F)(F)F
Ratio [1]: 1.16

Cc1c(C=C2C(=O)NC(=S)NC2=O)c2ccccc2n1Cc1ccc(Br)cc1
Ratio [10]: 1.78 | EC50 (Nucleophosmin [11]): 2.5 µM | fold change (FC) [12]: 4 | Activity (NCI-H460): Active

Cc1c(C=C2C(=O)NC(=O)NC2=O)c2ccccc2n1Cc1ccc(Br)cc1
Ratio [1]: 1.23

COc1cc(Cn2c(C)c(C=C3C(=O)NC(=O)NC3=O)c3ccccc32)cc(OC)c1OC
Ratio [1]: 1.16

Cc1c(C=C2C(=O)NC(=O)NC2=O)c2ccccc2n1Cc1ccccc1Br
Ratio [1]: 1.05

COC(=O)c1ccc(Cn2c(C)c(C=C3C(=O)NC(=S)NC3=O)c3ccccc32)cc1
Ratio [1]: 1.74

Cc1c(C=C2C(=O)NC(=S)NC2=O)c2ccccc2n1Cc1ccc(C#N)cc1
Ratio [1]: 1.86

COc1cc(Cn2c(C)c(C=C3C(=O)NC(=O)NC3=O)c3ccccc32)cc(OC)c1
Ratio [1]: 1.63 | Activity [13]: inactive

Cc1c(C=C2C(=O)NC(=S)NC2=O)c2ccccc2n1Cc1ccccc1
Ratio [1]: 1.96

Cc1c(C=C2C(=O)NC(=S)NC2=O)c2ccccc2n1Cc1ccccc1C(F)(F)F
Ratio [1]: 1.54

Cc1c(C=C2C(=O)NC(=O)NC2=O)c2ccccc2n1Cc1ccccc1
Ratio [1]: 1.53
